This passage reports inhibition, Activity and residual activity results from ChEMBL document CHEMBL3108700, “Designing anti-inflammatory drugs from parasitic worms: a synthetic small molecule analogue of the Acanthocheilonema viteae product ES-62 prevents development of collagen-induced arthritis” (J Med Chem, 2013).

Activity calls are given as the source filed them. No cut-off for these calls is given here.

The target in series [1] is T1, Toll-like receptor 4 (Mus musculus) (UniProt Q9QUK6).
T1 sequence (whole entry): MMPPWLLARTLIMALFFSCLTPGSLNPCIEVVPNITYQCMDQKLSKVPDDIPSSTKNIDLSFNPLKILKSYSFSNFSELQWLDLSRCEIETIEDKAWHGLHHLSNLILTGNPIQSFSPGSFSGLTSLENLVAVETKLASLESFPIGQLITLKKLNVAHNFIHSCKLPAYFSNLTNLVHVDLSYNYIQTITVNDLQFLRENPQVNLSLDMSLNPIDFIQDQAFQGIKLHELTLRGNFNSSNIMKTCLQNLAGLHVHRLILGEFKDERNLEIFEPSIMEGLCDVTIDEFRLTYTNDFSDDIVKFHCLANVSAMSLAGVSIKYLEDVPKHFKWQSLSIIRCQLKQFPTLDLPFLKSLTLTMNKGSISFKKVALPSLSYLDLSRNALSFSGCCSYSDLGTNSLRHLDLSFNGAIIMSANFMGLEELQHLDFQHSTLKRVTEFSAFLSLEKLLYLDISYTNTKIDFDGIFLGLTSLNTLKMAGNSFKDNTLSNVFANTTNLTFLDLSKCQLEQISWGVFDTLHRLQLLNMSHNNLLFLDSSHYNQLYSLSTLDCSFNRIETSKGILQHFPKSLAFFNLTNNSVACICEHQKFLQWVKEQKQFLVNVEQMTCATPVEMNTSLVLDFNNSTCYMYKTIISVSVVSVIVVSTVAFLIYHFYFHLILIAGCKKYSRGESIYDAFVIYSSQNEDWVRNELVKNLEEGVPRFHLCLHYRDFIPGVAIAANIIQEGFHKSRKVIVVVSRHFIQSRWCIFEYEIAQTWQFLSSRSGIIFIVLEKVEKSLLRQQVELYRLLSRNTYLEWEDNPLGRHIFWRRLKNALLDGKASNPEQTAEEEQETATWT
The series can be described thus: Inhibition of TLR4 in ovalbumin pulsed C57BL/6 mouse BMDC co-cultured with OT-2 CD4+ T cells assessed as reduction of LPS-induced IL-17 production at 5 ug/mL after 3 days by ELISA. The series is classed as cell-based. Conditions: T-cell. Put shortly:
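C57BL/6 bone marrow DCs ± compound (5 μg/mL) were treated ± LPS, pulsed with OVA peptide, and cocultured 3 days with naive OT-II CD4+ T cells. IL-17A was measured by ELISA. Responses were normalized to the LPS response at 10, 100 and 300 nM OVA. Values are mean ± SEM, pooled from four experiments.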
A general note: In an ELISA, binding on a coated surface is turned into a signal by an enzyme label.

Series [2] addresses T1, Toll-like receptor 4 (Mus musculus). The series can be described thus: Inhibition of TLR4 in ovalbumin pulsed BALB/c mouse BMDC co-cultured with DO-11.10 CD4+ T cells assessed as reduction of LPS-induced IL-17 production at 5 ug/mL after 3 days by ELISA. The series is classed as cell-based. Conditions: T-cell. Put shortly:
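BALB/c bone marrow DCs ± compound (5 μg/mL) were treated ± S. minnesota LPS and pulsed with OVA peptide (0–300 nM). They were cocultured 3 days with naive CD4+CD62L+ DO.11.10 T cells, and IL-17A was measured by ELISA. Values are mean ± SD of duplicates from two experiments.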

Series [3] is described as follows: Cytotoxicity against mouse BMDC assessed as reduction in cell viability.
In series [4] the target is T1, Toll-like receptor 4 (Mus musculus). The series can be described thus: Inhibition of TLR4 in C57BL/6 mouse BMDC assessed as reduction of LPS-induced IL-6 production at 5 ug/mL preincubated for 2 hrs prior to LPS challenge measured after 24 hrs by ELISA. Put shortly:
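C57BL/6 bone marrow DCs were generated in complete RPMI with 10 ng/mL GM-CSF. They were preincubated ± compound at 5 μg/mL for 2 h, then stimulated with LPS for 24 h. TNF-α, IL-6 and IL-23 in conditioned medium were measured by ELISA. Values are means of triplicates ± SEM pooled from 4 experiments.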

The subject of series [5] is Mus musculus. The series can be described thus: Antiinflammatory activity in DBA/1 mouse collagen-induced arthritis model assessed as reduction in serum level of IL-17 at 50 ug/kg, sc administered 2 days prior to collagen challenge continued till day 21 post collagen challenge by ELISA. The series is classed as functional, organism-based. Put shortly:
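Serum IL-17 was measured by ELISA in CIA mice dosed subcutaneously (1 μg/dose or PBS) on days −2, 0 and 21. Values are the mean of triplicate analyses per individual mouse (PBS n = 12, treated n = 13).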

For series [6], the system named is Mus musculus. The series can be described thus: Antiinflammatory activity in DBA/1 mouse collagen-induced arthritis model assessed as reduction in number of PMA/ionomycin-stimulated CD8+ T cells expressing IFNgamma at 50 ug/kg, sc administered 2 days prior to collagen challenge continued till day 21 post collagen challenge by flow cytometric analysis relative to control. Conditions: T-cell. The series is classed as functional, organism-based. Put shortly: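 CIA mice given test agent (1 μg/dose) or PBS subcutaneously on days −2, 0 and 21. Draining lymph node cells (10^6/mL) in complete RPMI were stimulated ± 50 ng/mL PMA plus 500 ng/mL ionomycin, with 10 μg/mL brefeldin A for 5 h at 37 °C. Cells were surface-stained for CD4, CD8 and γδ, fixed and permeabilized, then stained for intracellular IFNγ and IL-17A. Gating used isotype controls. Cell numbers per individual mouse; naive n = 7, treated groups n = 13.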
In general terms: In flow cytometry, cells or beads pass a laser one at a time.

Series [7] deals with Mus musculus. The series can be described thus: Antiinflammatory activity in DBA/1 mouse collagen-induced arthritis model assessed as reduction in number of gammadelta+ T cells at 50 ug/kg, sc administered 2 days prior to collagen challenge continued till day 21 post collagen challenge. The series is classed as functional, organism-based. Conditions: T-cell. Put shortly:
(§1)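 Dosing was 1 μg/dose or PBS given subcutaneously on days −2, 0 and 21 of CIA. Total, CD4+, CD8+ and γδ T cell numbers in draining lymph nodes were counted by flow cytometry for each mouse. Naive mice not exposed to collagen served as a further control (naive n = 7; PBS and treated n = 13).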

In series [8] the test system is Mus musculus. The series can be described thus: Antiinflammatory activity in DBA/1 mouse collagen-induced arthritis model assessed as reduction in number of CD4+ T cells at 50 ug/kg, sc administered 2 days prior to collagen challenge continued till day 21 post collagen challenge. Type of series: functional, organism-based. The note with it: T-cell. Put shortly: as §1

Series [9] concerns Mus musculus. The series can be described thus: Antiinflammatory activity in DBA/1 mouse collagen-induced arthritis model assessed as reduction in total number of DLN cells at 50 ug/kg, sc administered 2 days prior to collagen challenge continued till day 21 post collagen challenge. The series is classed as functional, organism-based. Put shortly:
as §1

Series [10] in a line: Cytotoxicity against BLP-stimulated BALB/c mouse BMDM assessed as loss of cell viability at 5 ug/mL preincubated for 18 hrs followed by BLP challenge measured after 24 hrs by 7-AAD staining-based flow cytometric analysis. Put shortly: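 BALB/c bone marrow macrophages (2 × 10^5/well) were rested 24 h in complete RPMI, then given 5 μg/mL compound for 18 h. Cells were stained with 7-AAD for 10 min on ice and the dead fraction read by flow cytometry. One experiment is representative of two.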

Series [11] deals with T1, Toll-like receptor 4 (Mus musculus). The series can be described thus: Inhibition of TLR4 in BALB/c mouse BMDM assessed as reduction of LPS-stimulated IL-6 production at 0.2 ug/ml preincubated for 18 hrs followed by LPS challenge measured after 24 hrs by ELISA.
Series [12] is filed under the species Mus musculus. The series can be described thus: Inhibition of TLR4/IL-1R in BALB/c mouse BMDM assessed as downregulation of LPS-stimulated MyD88 expression at 5 ug/mL preincubated for 2 hrs followed by LPS challenge measured after 18 hrs by flow cytometric analysis (reference value: 127%); values are per cent of control.

Consider `CN(C)CCS(=O)(=O)Cc1ccc(Br)cc1`, for which the inhibition entry in series [1], in series [2] and in series [4] was “Active” throughout. Also, the Activity result in series [3] and in series [10] was “Non-toxic” throughout. In addition, the outcome with Mus musculus [5] was inactive. Also, the outcome in the series on Mus musculus [6], in the series on Mus musculus [7], in the series with Mus musculus [8] and with Mus musculus [9] was Active. Besides, the inhibition entry in series [11] was “inactive”. Also, the residual activity in the series filed under Mus musculus [12] was 95.7%.
